Data set [1] in a line: Drug concentration in 5XFAD mouse plasma at 600 ppm administered as rodent chow starting from 1.5 months and measured after 5 months. As to conditions: route po, time 3.5 months. It counts as ADME, cell-free. Summed up:
(§1)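 WT or 5xFAD mice were fed PLX3397 in AIN-76A chow at 600 ppm or 75 ppm from 1.5 to 5 months of age. Terminal brain and plasma drug concentrations were determined at study end.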

Data set [2] is described as follows: Drug concentration in 5XFAD mouse brain at 600 ppm administered as rodent chow starting from 1.5 months and measured after 5 months. It counts as ADME, tissue-based. Conditions: route po, time 3.5 months, read-out: Ct. In short, it runs like this:
as §1

Data set [3] in a line: Drug concentration in wildtype mouse plasma at 75 ppm administered as rodent chow starting from 1.5 months and measured after 5 months. Conditions: route po, time 3.5 months. The data set is classed as ADME, cell-free. In short, it runs like this:
as §1

Data set [4] can be described thus: Drug concentration in wildtype mouse brain at 75 ppm administered as rodent chow starting from 1.5 months and measured after 5 months. Conditions: route po, time 3.5 months, read-out: Ct. It counts as ADME, tissue-based. Summed up: as §1
Data set [5] has as its system Mus musculus. The data set is described as follows: Antialzheimer activity in 5XFAD mouse assessed as amyloidbeta42 level in detergent insoluble thalamus fraction measured per microgram protein at 1200 ppm administered as rodent chow starting from 1.5 months and measured after 7 months by ELISA (reference value: 905.886 to 11631931 pg). It counts as functional. As to conditions: route po, time 5.5 months, 4015 h. For orientation: An ELISA detects its analyte on a solid surface through an enzyme-linked reagent.

The target of data set [6] is Tyrosine-protein kinase Mer (Homo sapiens, UniProt Q12866). The data set is described as follows: Inhibition of MERTK (unknown origin).
Data set [7] concerns the target cAMP-dependent protein kinase catalytic subunit alpha (Homo sapiens, UniProt P17612). The data set can be described thus: Inhibition of PRKACA (unknown origin).
Data set [8] deals with Mus musculus. The data set can be described thus: Antialzheimer activity in 5XFAD mouse assessed as ApoE immunoreactivity by measuring ApoE intensity of plaque core in thalamus at 1200 ppm administered as rodent chow starting from 1.5 months and measured after 7 months by immunolabeling based confocal microscopic analysis (reference value: 6.13 to 122.68 a.u.). The data set is classed as functional. Conditions: route po, time 5.5 months, 4015 h.

Data set [9] concerns Mus musculus. The data set is described as follows: Effect on APP processing pathway in wildtype mouse assessed as C99 protein signal intensity in cortex at 1200 ppm administered as rodent starting from 1.5 months and measured after 7 months (reference value: 8.282 to 87.456 %). The data set is classed as functional. As to conditions: route po, time 5.5 months, 4015 h.
Data set [10] concerns Mus musculus. The data set is described as follows: Antialzheimer activity in 5XFAD mouse assessed as number of Iba1 positive cells per FOV in subiculum at 1200 ppm administered as rodent chow starting from 1.5 months and measured after 7 months by immunolabeling based confocal microscopic analysis (reference value: 1284 to 1582). The data set is classed as functional. Conditions: route po, time 5.5 months, 4015 h.

For data set [11], the target named is Sphingosine kinase 1 (Homo sapiens, UniProt Q9NYA1). The data set can be described thus: Inhibition of SPHK1 (unknown origin).
Data set [12] is described as follows: Effect on C1qa gene expression in wild type mouse cortex at 1200 ppm administered as rodent chow starting from 1.5 months and measured after 7 months by RNA-Seq analysis (reference value: 16.071 to 20.526 RPKM). The data set is classed as functional. As to conditions: route po, time 5.5 months, 4015 h. In short, it runs like this:
(§2)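 WT and 5xFAD mice were treated with 1200 ppm PLX5622 chow or control chow from 1.5 to 7 months of age. Brains were microdissected into cortex, hippocampus and thalamus, and RNA was extracted from tissue powder. Whole-transcriptome RNA-Seq libraries were sequenced, with n = 4 per group per region (48 samples).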

Data set [13] in a line: Effect on Clec7a gene expression in wild type mouse thalamus at 1200 ppm administered as rodent chow starting from 1.5 months and measured after 7 months by RNA-Seq analysis (reference value: 0.095 to 0.586 RPKM). The data set is classed as functional. As to conditions: route po, time 5.5 months, 4015 h. Summed up: as §2
For data set [14], the target named is Protein kinase C epsilon type (Homo sapiens, UniProt Q02156). The data set can be described thus: Inhibition of PRKCE (unknown origin).
Data set [15] in a line: Clearance in male rat at 1.13 mg/kg, iv administered as single dose. The data set is classed as ADME, organism-based. As to conditions: in vivo.
In data set [16] the target is Tyrosine-protein kinase Fyn (Homo sapiens, UniProt P06241). The data set can be described thus: Inhibition of FYN (unknown origin).
The target in data set [17] is Serine/threonine-protein kinase PAK 6 (Homo sapiens, UniProt Q9NQU5). The data set can be described thus: Inhibition of PAK6 (unknown origin).
Data set [18] relates to Mus musculus. The data set can be described thus: Antialzheimer activity in 5XFAD mouse assessed as microglial elimination at 1200 ppm administered as rodent chow for 24 weeks relative to control. The data set is classed as functional. Conditions: route po.
The subject of data set [19] is Mus musculus. The data set is described as follows: Antialzheimer activity in 5XFAD mouse assessed as number of Iba1 positive cells per FOV in […] cortex at 1200 ppm administered as rodent chow starting from 1.5 months to 4 months followed by compound removal and measured after 1 months by immunolabelling based confocal microscopic analysis (reference value: 210 to 529). It counts as functional. Conditions: route po, time 2.5 months, 1825 h. In short, it runs like this: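 For the repopulation paradigm, 5xFAD mice ate 1200 ppm PLX5622 chow from 1.5 to 4 months of age. Inhibitor chow was then withdrawn, and brains were examined one month later. Sections were stained with Thio-S and immunolabeled for IBA1, then analysed by confocal microscopy in cortical regions.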

Data set [20] is described as follows: Effect on Pcdhac1 gene expression in wildtype mouse hippocampus assessed as percent change in Reads Per kilo base per Million mapped reads at 1200 ppm administered as rodent chow starting from 1.5 months and measured after 7 months by RNA-Seq analysis (reference value: 88.246 to 122.665 %). As to conditions: route po, time 5.5 months, 4015 h. The data set is classed as functional.

A short description of data set [21]: Drug concentration in 5XFAD mouse brain at 1200 ppm administered as rodent chow for 10 to 24 weeks. The data set is classed as ADME, tissue-based. As to conditions: in vivo, po, time 10-24 weeks, read-out: Ct. In short, it runs like this:
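WT or 5xFAD mice were started at 1.5 months of age on PLX5622 formulated at 1200 ppm in AIN-76A chow, with control chow as comparison. Feeding ran for 10 or 24 weeks. Terminal plasma and brain drug levels were then measured. Groups were sex-balanced and compared by two-tailed independent t-test.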

The nature of data set [22]: Ratio of drug concentration in brain to plasma in mouse at 300 ppm administered as rodent chow for 14 days. The data set is classed as ADME, cell-free. Conditions: route po, time 14 day, read-out: BPR.
Data set [23] concerns the target BDNF/NT-3 growth factors receptor (Homo sapiens, UniProt Q16620). The data set can be described thus: Inhibition of NTRK2 (unknown origin).
The nature of data set [24]: Effect on Hexb gene expression in 5XFAD mouse hippocampus at 1200 ppm administered as rodent chow starting from 1.5 months and measured after 7 months by RNA-Seq analysis (reference value: 90.736 to 123.2 RPKM). The data set is classed as functional. As to conditions: route po, time 5.5 months, 4015 h.
The nature of data set [25]: Toxicity in wildtype mouse assessed as proportion of time spent freezing at 1200 ppm administered as rodent chow for 10 to 24 weeks by […] (reference value: 0.10 to 0.53). Conditions: in vivo, po, time 10-24 weeks.
For data set [26], the system named is Mus musculus. The data set can be described thus: Antialzheimer activity in 5XFAD mouse assessed as ApoE immunoreactivity by measuring reduction in core ApoE in cortex at 1200 ppm administered as rodent chow starting from 1.5 months and measured after 7 months by immunolabeling based confocal microscopic analysis relative to control. As to conditions: route po, time 5.5 months, 4015 h. The data set is classed as functional. More on the design: scale not given: the % may be the effect or the level left.

For data set [27], the target named is Calcium/calmodulin-dependent protein kinase type IV (Homo sapiens, UniProt Q16566). The data set can be described thus: Inhibition of CAMK4 (unknown origin).
The subject of data set [28] is Mus musculus. The data set is described as follows: Effect on APP processing pathway in wildtype mouse assessed as ADAM10 protein signal intensity in cortex at 1200 ppm administered as rodent starting from 1.5 months and measured after 7 months (reference value: 37.275 to 230.211 %). It counts as functional. As to conditions: route po, time 5.5 months, 4015 h.
The target in data set [29] is G protein-coupled receptor kinase 6 (Homo sapiens, UniProt P43250). The data set can be described thus: Inhibition of GRK6 (unknown origin).

By IC50 is commonly meant the concentration at which inhibition is half-maximal. As usually defined, the clearance is the rate of elimination divided by the concentration.

Molecules are shown by their SMILES.

Chain of Calcium/calmodulin-dependent protein kinase type IV (Q16566 whole entry): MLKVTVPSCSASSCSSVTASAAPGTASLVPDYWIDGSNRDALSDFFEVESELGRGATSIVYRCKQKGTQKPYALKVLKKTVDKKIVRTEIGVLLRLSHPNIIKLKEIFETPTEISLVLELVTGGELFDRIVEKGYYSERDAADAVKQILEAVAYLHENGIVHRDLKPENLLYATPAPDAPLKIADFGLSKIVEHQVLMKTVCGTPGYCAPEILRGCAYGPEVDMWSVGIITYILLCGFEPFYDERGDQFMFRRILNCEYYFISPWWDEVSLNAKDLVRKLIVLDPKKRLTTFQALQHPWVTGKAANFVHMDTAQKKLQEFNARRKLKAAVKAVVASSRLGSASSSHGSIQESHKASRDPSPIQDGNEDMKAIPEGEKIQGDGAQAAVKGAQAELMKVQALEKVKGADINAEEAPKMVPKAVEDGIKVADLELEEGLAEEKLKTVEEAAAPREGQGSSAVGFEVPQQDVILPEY
Chain of Protein kinase C epsilon type (Q02156 whole entry): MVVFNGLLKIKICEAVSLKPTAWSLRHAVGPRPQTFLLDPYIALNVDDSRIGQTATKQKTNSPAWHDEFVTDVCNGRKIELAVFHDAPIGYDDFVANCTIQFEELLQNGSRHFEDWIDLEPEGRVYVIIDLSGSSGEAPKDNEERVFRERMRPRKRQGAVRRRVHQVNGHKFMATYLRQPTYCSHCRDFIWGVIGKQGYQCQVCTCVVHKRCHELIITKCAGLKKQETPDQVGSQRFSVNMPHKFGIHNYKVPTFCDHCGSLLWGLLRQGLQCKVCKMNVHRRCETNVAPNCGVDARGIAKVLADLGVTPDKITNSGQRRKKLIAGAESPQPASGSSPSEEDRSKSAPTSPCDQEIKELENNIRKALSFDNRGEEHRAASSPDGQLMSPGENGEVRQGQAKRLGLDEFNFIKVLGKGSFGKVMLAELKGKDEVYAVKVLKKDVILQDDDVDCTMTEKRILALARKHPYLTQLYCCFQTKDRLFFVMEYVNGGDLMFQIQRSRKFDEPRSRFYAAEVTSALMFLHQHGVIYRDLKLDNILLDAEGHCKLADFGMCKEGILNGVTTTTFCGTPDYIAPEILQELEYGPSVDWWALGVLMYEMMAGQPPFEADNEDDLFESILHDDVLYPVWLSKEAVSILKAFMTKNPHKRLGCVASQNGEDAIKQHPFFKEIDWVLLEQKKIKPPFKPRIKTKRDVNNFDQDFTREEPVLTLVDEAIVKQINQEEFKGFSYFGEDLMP
Chain of G protein-coupled receptor kinase 6 (P43250 whole entry): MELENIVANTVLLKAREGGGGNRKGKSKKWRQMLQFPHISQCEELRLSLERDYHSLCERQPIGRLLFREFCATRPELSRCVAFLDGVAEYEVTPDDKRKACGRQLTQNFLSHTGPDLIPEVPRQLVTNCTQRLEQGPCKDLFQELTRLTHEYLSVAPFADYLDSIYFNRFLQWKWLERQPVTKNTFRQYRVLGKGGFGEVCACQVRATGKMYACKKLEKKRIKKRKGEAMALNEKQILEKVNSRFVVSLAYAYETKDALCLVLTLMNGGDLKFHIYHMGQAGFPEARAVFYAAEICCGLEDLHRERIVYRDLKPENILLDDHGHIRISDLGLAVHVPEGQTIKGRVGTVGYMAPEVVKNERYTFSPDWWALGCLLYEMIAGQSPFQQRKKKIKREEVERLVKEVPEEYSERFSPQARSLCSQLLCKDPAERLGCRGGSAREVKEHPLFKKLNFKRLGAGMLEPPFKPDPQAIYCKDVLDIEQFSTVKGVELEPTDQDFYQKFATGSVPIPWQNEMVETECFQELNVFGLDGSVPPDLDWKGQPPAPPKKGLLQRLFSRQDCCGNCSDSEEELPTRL
Chain of Tyrosine-protein kinase Mer (Q12866 whole entry): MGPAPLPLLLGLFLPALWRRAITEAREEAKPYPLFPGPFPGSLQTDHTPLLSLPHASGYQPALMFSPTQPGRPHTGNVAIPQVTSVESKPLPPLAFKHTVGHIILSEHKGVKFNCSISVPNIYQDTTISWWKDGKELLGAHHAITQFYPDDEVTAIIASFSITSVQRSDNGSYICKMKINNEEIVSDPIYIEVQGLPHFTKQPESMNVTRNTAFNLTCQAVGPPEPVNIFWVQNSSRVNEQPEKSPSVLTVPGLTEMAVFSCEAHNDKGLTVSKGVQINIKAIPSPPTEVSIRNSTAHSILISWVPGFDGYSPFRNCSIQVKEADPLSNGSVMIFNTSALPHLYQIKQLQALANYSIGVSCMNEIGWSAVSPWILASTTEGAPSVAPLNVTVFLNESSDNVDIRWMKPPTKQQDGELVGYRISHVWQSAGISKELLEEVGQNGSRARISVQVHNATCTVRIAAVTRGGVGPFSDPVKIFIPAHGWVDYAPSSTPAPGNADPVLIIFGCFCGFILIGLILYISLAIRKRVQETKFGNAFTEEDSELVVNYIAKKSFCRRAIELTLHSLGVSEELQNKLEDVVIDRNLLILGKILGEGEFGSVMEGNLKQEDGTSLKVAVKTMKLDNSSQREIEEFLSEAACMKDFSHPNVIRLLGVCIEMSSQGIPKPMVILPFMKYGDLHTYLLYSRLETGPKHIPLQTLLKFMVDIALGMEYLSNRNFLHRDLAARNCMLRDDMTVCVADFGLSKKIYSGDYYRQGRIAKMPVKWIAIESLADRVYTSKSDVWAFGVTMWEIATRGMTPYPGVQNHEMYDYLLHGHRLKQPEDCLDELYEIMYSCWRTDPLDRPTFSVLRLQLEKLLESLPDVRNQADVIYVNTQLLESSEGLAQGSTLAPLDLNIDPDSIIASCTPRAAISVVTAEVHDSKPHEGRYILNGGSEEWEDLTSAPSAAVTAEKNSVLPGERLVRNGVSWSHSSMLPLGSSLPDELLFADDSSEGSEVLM
Chain of Tyrosine-protein kinase Fyn (P06241 whole entry): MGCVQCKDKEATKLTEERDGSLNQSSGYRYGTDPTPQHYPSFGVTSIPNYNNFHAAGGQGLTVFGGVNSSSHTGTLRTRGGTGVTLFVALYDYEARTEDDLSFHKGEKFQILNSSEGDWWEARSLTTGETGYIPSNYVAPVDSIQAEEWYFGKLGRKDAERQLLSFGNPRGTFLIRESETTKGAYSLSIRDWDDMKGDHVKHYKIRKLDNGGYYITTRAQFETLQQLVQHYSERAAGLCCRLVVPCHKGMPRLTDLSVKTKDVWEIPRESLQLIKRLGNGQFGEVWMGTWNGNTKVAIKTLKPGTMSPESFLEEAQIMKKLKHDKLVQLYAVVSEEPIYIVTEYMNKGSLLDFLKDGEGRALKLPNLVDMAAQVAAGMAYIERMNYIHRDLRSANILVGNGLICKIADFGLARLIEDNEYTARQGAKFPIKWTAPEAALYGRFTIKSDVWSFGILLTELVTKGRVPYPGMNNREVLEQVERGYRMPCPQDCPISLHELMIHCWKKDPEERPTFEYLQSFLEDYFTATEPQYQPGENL
Chain of BDNF/NT-3 growth factors receptor (Q16620 whole entry): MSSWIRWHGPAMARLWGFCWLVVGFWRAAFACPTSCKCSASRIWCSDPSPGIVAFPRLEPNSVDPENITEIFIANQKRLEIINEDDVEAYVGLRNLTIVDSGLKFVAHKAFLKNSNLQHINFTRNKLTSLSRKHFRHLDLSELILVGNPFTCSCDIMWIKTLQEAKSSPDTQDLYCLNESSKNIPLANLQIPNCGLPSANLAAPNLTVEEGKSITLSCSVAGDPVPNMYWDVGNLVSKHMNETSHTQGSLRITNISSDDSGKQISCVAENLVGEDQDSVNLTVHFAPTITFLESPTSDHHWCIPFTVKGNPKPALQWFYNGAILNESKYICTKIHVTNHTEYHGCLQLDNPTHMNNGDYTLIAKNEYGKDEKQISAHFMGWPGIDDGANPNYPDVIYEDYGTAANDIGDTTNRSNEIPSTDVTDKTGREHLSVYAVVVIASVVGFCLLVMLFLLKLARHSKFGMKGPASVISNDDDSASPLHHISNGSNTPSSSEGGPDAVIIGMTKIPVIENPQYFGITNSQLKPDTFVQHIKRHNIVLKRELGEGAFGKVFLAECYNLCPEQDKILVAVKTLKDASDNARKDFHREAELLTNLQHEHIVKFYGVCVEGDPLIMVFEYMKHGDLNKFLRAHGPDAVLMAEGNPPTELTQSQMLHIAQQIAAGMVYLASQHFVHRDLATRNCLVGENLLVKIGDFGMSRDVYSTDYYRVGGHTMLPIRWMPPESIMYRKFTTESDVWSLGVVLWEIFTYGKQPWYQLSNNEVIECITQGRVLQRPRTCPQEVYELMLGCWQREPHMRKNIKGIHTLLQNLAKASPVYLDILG
Chain of Sphingosine kinase 1 (Q9NYA1 whole entry): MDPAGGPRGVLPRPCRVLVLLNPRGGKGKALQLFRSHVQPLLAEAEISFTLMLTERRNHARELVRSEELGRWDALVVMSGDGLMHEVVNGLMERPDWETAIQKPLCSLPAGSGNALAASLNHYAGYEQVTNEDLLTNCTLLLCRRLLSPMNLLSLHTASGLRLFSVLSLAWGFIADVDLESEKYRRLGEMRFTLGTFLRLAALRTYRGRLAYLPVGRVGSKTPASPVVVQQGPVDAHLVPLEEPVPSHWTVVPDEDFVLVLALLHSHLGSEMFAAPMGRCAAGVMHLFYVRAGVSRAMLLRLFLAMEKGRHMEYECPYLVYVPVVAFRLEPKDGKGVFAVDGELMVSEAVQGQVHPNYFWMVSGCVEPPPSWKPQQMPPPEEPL

Consider `FC(F)(F)c1ccc(CNc2ccc(Cc3c[nH]c4ncc(Cl)cc34)cn2)cn1` [PEXIDARTINIB], for which the concentration at 2555 h stood at 158 µM in data set [1], 5.6 µM in [2], 12 µM in [3] and 0.3 µM in data set [4].

`COc1ncc(F)cc1CNc1ccc(Cc2c[nH]c3ncc(C)cc23)c(F)n1` [PLX-5622]: the results for the Flu intensity in data set [5] and in data set [8] were 4280.692 a.u and 0.77 a.u, respectively. The IC50 in data set [6], in data set [7], in data set [11], in data set [14], in [16] and in [17] was greater than 1000 nM in each case. For the same compound, the IC50 in data set [23], in data set [27] and in data set [29] was greater than 1000 nM throughout. Moreover, the Activity in data set [9] is reported as 21.073%; in data set [10] it was 25; in data set [12], 0 RPKM; in data set [13], 0 RPKM; in data set [18], 97%; in data set [19] it was 66. The Activity in [20] is on record as 63.951%; in data set [24], 16.382 RPKM; in data set [25], 0.13; in data set [26] it was roughly 50%; in [28], 59.835%. Moreover, in data set [15], the clearance was 7.7 mL/min/kg. For the same compound, the concentration in data set [21] was 3.47 µM. Besides, the Kp at 336 h in data set [22] was 0.22.

For the origin of these results see ChEMBL document CHEMBL5649170, “Sustained microglial depletion with CSF1R inhibitor impairs parenchymal plaque development in an Alzheimer's disease model” (Nat Commun, 2019).
